Experimental findings from PMC2874265 (Journal of Medicinal Chemistry, 2010) are described below.

Data set [1] deals with S. aureus ATCC 29213. Nature of the data set: S. aureus MIC, broth microdilution. The data set is classed as cell-based. The settings on record: for MIC: Staphylococcus aureus, ATCC29213, read-out: S. aureus MIC + 2% BSA; for S. aureus MIC: S. aureus ATCC 29213, broth microdilution. The method, boiled down: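 Broth microdilution MIC per CLSI recommendations against S. aureus ATCC 29213. Protein-shift runs added 2% w/v bovine serum albumin to the assay. End point reproducible within one 2-fold dilution.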

Data set [2] deals with S. aureus (Smith). Nature of the data set: Murine septicaemia model of staphylococcal infection. The data set is classed as in vivo. The settings on record: SC, 3, 10, or 30 mg/kg.
Data set [3] is described as follows: Mouse intravenous pharmacokinetics. The format is in vivo. In a few lines:
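Mice dosed intravenously, either 3 mg/kg given individually or 2 mg/kg in a cassette. Plasma sampled at 5, 15, 30, 60, 120, 240 and 480 min and concentrations measured by LC/MS/MS. AUC, C0, CL, T1/2 and V calculated from plasma concentrations.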

Where only a bound is given, the exact number is not on record here.

On to `COc1cc2nc(COc3ccc(F)c(C(N)=O)c3F)sc2nc1Cl` [compound 28d], for which the MIC in data set [1] is more than 64 µg/mL.
In the case of `CCCc1ccc2sc(COc3ccc(F)c(C(N)=O)c3F)nc2c1` [compound 11], the “S. aureus MIC” value in data set [1] is recorded as “submicrogram/mL”.
The same measure, in the same setting: under `NC(=O)c1c(F)ccc(OCc2nc3cc(Br)ccc3s2)c1F` [compound 8d] stands “submicrogram/mL”.
For `NC(=O)c1c(F)ccc(OCc2nc3cc(Cl)ccc3s2)c1F` [compound 8j], the “survival of infected mice” value in data set [2] is reported as “died on day 2”. In data set [3] (intravenous, 2 mg/kg in a cassette), the V is listed as 5.8 L/kg. In data set [3] (plasma, iv, 2 mg/kg), this molecule displayed an AUC of 100 ng·h/mL, a C0 of 500 ng/mL, a clearance of 315 mL/min/kg and a half-life of 13 min. In addition, the MIC in data set [1] was found to be 2 µg/mL.
In the case of `CCOc1ccc2sc(COc3ccc(F)c(C(N)=O)c3F)nc2c1` [compound 8b], in data set [1], the “S. aureus MIC” value is “submicrogram/mL” and the MIC stood at 0.5 µg/mL.
For the molecule `NC(=O)c1c(F)ccc(OCc2nc3cc(-c4ccccc4)ccc3s2)c1F` [compound 8a], in data set [1], the MIC is 4 µg/mL.
`NC(=O)c1c(F)ccc(OCc2nc3cc(C(F)(F)F)ccc3s2)c1F` [8e]: in data set [1], the “S. aureus MIC” value was “submicrogram/mL”.

Broadly, the MIC is the least concentration at which growth counts as inhibited. A word on the AUC: it is concentration integrated over time. Read a low AUC as low exposure. The term clearance denotes the rate of elimination divided by the concentration. High values mean efficient removal, low ones inefficient removal. By half-life is commonly meant how long it takes for the measured level to halve.
